Compound activity from PubChem BioAssay.
In the library only some 4.8% were active in any assay of this set; here they are far more common.
HSF-1 act: HSF-1 activators, primary screen, NIH3T3-HGL cells, MG132 stress, luminescence, single point; NIH3T3-HGL HSF-1 luciferase reporter, 8 h; 100% = twice DMSO control signal; activation, % at 9 µM; 1.7% of 300,000 active;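 active means mean replicate activation of at least 50% with a set share of replicates each reaching 50%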;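 further: 0% = median of the neutral control wells and 100% = twice that signal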
GPR7 antagonist: GPR7 receptor antagonists, primary screen, cell-based, fluorescence, single concentration. Neuropeptides B/W receptor type 1 (Homo sapiens), P48145. AID 1861, 2009. GPR7-expressing cells, fluorescence antagonist assay. 1.1% of 290,000 active. inhibition, % at 4.4 µM; in the data active means inhibition above about 16%, passing the limit was not always enough;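 further: cells stimulated with the agonist NPW; 0% = agonist with vehicle and 100% = vehicle without agonist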
Target sequence (P48145 whole entry, looked up): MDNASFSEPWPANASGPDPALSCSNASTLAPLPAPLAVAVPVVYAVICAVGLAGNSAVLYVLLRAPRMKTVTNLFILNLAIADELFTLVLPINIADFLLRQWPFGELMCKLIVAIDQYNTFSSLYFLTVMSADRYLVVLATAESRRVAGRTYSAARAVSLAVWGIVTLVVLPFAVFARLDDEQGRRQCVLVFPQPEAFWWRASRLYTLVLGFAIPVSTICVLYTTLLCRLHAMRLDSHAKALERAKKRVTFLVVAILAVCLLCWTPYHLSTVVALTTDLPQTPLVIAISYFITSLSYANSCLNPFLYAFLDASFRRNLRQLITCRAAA
HSF1 inhib: HSF1 inhibitors in luciferase reporter cells, primary screen, cell-based, NIH3T3, luminescence; NIH3T3-HGL HSE-luciferase, MG132-induced, luminescence 8 h; stronger effect = lower value; activity change, negative = inhibition, % at 7.5 µM (by protocol); 0.77% of 300,000 active; AID 2098, 2009;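 active means more than half of replicate wells show activity change below -50%, luminescence cut by over half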;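 further: luciferase reports HSF-1 transcriptional activity via heat shock element; 0% = median of DMSO wells and -100% = zero luminescence signal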
Jurkat NFkB inh: inhibitors of induced NF-kB luciferase reporter, primary screen, TCR NF-kB activation inhibitor project, cell-based, luminescence, uHTS; Jurkat, PMA/ionomycin-induced NF-kB luciferase reporter; inhibition, % at 4 µM; 0.53% of 330,000 active; AID 435003, 2010; in the data active means inhibition above about 50%
T cruzi repl: inhibitors of intracellular T. cruzi growth, primary screen, luminescence, NIH3T3 host cells; T. cruzi beta-gal in NIH3T3, 90 h; inhibition, % (test concentration not listed); 1.4% of 300,000 active; AID 1885, 2009;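 active means mean inhibition across valid replicates above about 55%, limit read from the data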;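 further: signal also drops with host cell toxicity which is not excluded here; 0% = plate median of DMSO wells and 100% = zero luminescence signal; higher percent means less beta-gal luminescence so fewer parasites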
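System: NIH/3T3 fibroblasts plus reporter T. cruzi. Medium: DMEM plus 2% FBS. Probe or stimulus: 5000 reporter trypomastigotes per well. Compound: single 50 nL compound addition per well in DMSO. Incubation: co-culture of at least 90 h after 3 h attachment. Detection: GalScreen β-gal luminescence, detergent lysis, 60 min. Evaluation: parasite load inhibition, %.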
697 NFkB inh: inhibitors of PMA/ionomycin-induced NF-kB reporter, 697 cells, primary screen, B-cell NF-kB inhibitor project, cell-based, luminescence, uHTS; inhibition, % at 4 µM; 0.33% of 330,000 active; 697 B-cell NF-kB luciferase reporter, 16 h; in the data active means inhibition above about 35%
An asterisk follows results filed as active; nt = not tested or not shown.

SMILES	HSF-1 act	GPR7 antagonist	HSF1 inhib	Jurkat NFkB inh	T cruzi repl	697 NFkB inh
CC(=O)N1c2ccc(S(=O)(=O)N(C)CC(=O)Nc3cccc(C)c3)cc2CC1C (stereo not drawn)	17	6	0	9	7	-9
Cc1nc(Cl)c2c(n1)NC(=O)CO2	-15	-3	-10	13	-11	6
CCC(=O)Nc1cccc(NC(=S)NC(=O)c2ccc(C)cc2)c1	35	-7	14	-89	-12	-112
C[C@@]12CCC[C@@](C)(C(=O)O)C1CC[C@@]13C[C@@H](NCc4ccccc4)[C@@](C)(CCC12)C3 (stereo partly drawn)	nt	nt	nt	-8	nt	-5
C=CCN(CC=C)S(=O)(=O)c1ccc(NC(=S)NC(=O)c2ccco2)cc1	30	6	12	9	-1	-12
CCN(CC(=O)Nc1ccc(NC(C)=O)cc1)C(=O)/C=C/c1ccco1	11	nt	5	11	-20	15
CCCCn1c(N)c(N(CC(C)C)C(=O)c2cccc(S(=O)(=O)N3CCCCC3)c2)c(=O)[nH]c1=O	-77	nt	-71*	-6	1	-13
O=C(Nc1cccc(Cl)c1)c1ccc(S(=O)(=O)NCC2CCCO2)cc1 (stereo not drawn)	-91	-6	-88*	12	-3	11
O=C(N[C@H](C(=O)O)c1ccccc1)C1CCC(Cn2nnc3ccccc3c2=O)CC1 (stereo partly drawn)	-3	-6	-10	8	-4	8
Cc1occc1C(=O)N/N=C/C(Br)=C\c1ccccc1	363*	-2	230	-107	-10	-234
Brc1ccc2c(c1)OCCOCCOc1cc(Br)ccc1OCCOCCOCCO2	-10	24	-9	1	65*	-20
NCC12CC3CC(C1)CC(c1ccc(Cl)cc1)(C3)C2	12	20	9	24	64*	12
CC(=O)OCC(=O)N1N=C(c2ccc3ccccc3c2)CC1c1ccccc1 (stereo not drawn)	53*	1	27	-54	6	-39
CCOC(=O)CNc1c(-c2ccccc2)nc2ccc(Cl)cn12	24	23	7	-36	1	-41
COc1ccccc1NS(=O)(=O)c1cc(C(=O)N2CCN(C/C=C/c3ccccc3)CC2)ccc1C	6	7	2	7	50	2
CCc1cccc2c(C(=O)COC(=O)c3ccc(O)cc3)c[nH]c12	-9	-5	7	4	56*	2
O=C(O)c1cccc(Nc2nc(N3CCOCC3)nc(N3CCOCC3)n2)c1	-7	-14	-4	11	-7	22
COc1ccc(OCCC(=O)Nc2cc(C)on2)cc1	-9	-3	-8	-5	3	0
O=C(O)Cn1ncn(-c2ccc(OC(F)(F)F)cc2)c1=O	-4	-12	0	2	-19	10
O=C(NCCc1ccccc1)C1CCC(=O)N1C1CCCC1 (stereo not drawn)	-18	-2	-6	-14	-5	-2
COc1ccc(NC(=O)NNC(=O)c2cc3occc3n2C)c(OC)c1	133*	-4	82	19	1	-9
N#Cc1cc2ccccc2nc1SCC(=O)Nc1ccc(S(=O)(=O)N2CCCC2)cc1	28	11	14	15	56*	15
CCOC(=O)C1=NN(c2ccc(C)cc2)C2(S1)SC(C(C)=O)=C(C)N2c1ccccc1 (stereo not drawn)	62*	1	22	-1	-17	-25
COc1cc(/C=C2/SC(=S)N(Cc3ccccc3)C2=O)cc(Cl)c1O	-6	89*	6	nt	1	nt
CCN1CCN(c2ccc(S(=O)(=O)N3CCOCC3)cc2NC(=O)CCOc2ccccc2)CC1	-3	-5	-7	-5	56*	24
SMILES	HSF-1 act	GPR7 antagonist	HSF1 inhib	Jurkat NFkB inh	T cruzi repl	697 NFkB inh
CCc1ccc(C(=O)NC(CCSC)C(=O)OC)cc1 (stereo not drawn)	-84	5	-81*	-11	-9	6
Cc1cc(C(=O)CSc2nc(N)cc(=O)[nH]2)c(C)n1CC1CCCO1 (stereo not drawn)	nt	nt	nt	1	nt	5
CCOc1ccc(CN2CCN(Cc3cc4ccccc4[nH]3)CC2CCO)cc1 (stereo not drawn)	11	13	-1	nt	60*	nt
OC(COc1ccc(OCC(O)CN2CCN(Cc3ccccc3)CC2)cc1)CN1CCN(Cc2ccccc2)CC1 (stereo not drawn)	-11	nt	-5	5	65*	-6
O=C(c1ccco1)N1CCN(C(=O)c2cc(-c3ccncc3)nc3ccc(Br)cc23)CC1	-23	-7	-4	-4	56*	-26
CCCNC1=C(N(C(C)=O)c2cccc(F)c2)C(=O)c2ccccc2C1=O	14	3	5	nt	55*	nt
COc1ccccc1NS(=O)(=O)c1ccc(C(=O)NCC(c2ccccc2OC)N(C)C)cc1 (stereo not drawn)	25	-7	1	-18	5	11
CC1(C)CC(=O)C2=C(C1)OC1=C(C(=O)CC(C)(C)C1)C2(C)C	-17	1	-8	-4	-3	9
CC(C)(C)c1ccc(OCc2ccc(C(=O)NCc3cccnc3)o2)cc1	112*	-7	57	-28	3	-32
COc1ccc(C2(C)NC(=O)N(CC(=O)NCc3ccccc3F)C2=O)cc1 (stereo not drawn)	0	-8	2	3	-2	-1
O=C1CC(c2ccc(O)c(O)c2)Oc2cc(O)cc(O)c21 (stereo not drawn)	15	nt	9	12	-37	-40
O=C(Nc1ccncc1)Nc1ccc(Br)cc1Cl	-4	-15	-4	-3	56*	33
O=C(COC(=O)CNC(=O)c1ccc(Cl)cc1)Nc1ccc(Cl)cc1C(F)(F)F	10	-15	1	-10	-28	-5
Nc1ncnc(Nc2ccc(F)cc2)n1	-4	-6	3	5	16	13
CCCCNC(=O)C1c2ccccc2Oc2ccccc21	-15	-1	-11	3	-17	11
COc1cc(OC)cc(-c2nnc(Sc3ccc(C=O)cc3[N+](=O)[O-])o2)c1	142*	-3	88	0	3	13
CC(C)CCn1c(N)c(S(=O)(=O)c2cccs2)c2nc3ccccc3nc21	104*	-17	54	2	45	-9
O=[N+]([O-])c1cccc(-c2ccc(/C=N/NC(=S)Nc3ccccc3)o2)c1	18	-10	8	-31	56*	-12
O=C1CN2C(=Nc3ccc(Br)cc3C2c2ccccc2)CCN1 (stereo not drawn)	46	-6	19	3	-4	-13
COC(=O)c1ccc2[nH]c(C3(O)CCCCC3)c(C)c2c1	nt	nt	nt	-49	nt	-59
Oc1ccc2ccccc2c1N=Nc1ccccc1F	21	-11	12	-8	-3	-33
